From ChEMBL document CHEMBL1800057, “Discovery of dual inducible/neuronal nitric oxide synthase (iNOS/nNOS) inhibitor development candidate 4-((2-cyclobutyl-1H-imidazo[4,5-b]pyrazin-1-yl)methyl)-7,8-difluoroquinolin-2(1H)-one (KD7332) part 2: identification of a novel, potent, and selective series of benzimidazole-quinolinone …” (J Med Chem, 2010)
Calls of active or inactive are those of the source.

Legend:
Nitric oxide synthase 1 [1] = biological target: T1, Nitric oxide synthase 1 (Homo sapiens, UniProt P29475); assay: Inhibition of human nNOS expressed in HEK293 cells assessed as inhibition ionomycin induced nitric oxide production at 100 uM incubated for 24 hrs measured after 18 hrs of ionomycin challenge using 2,3-diaminonaphthalene by fluorescence assay; format: cell-based
T1 sequence (P29475 whole entry): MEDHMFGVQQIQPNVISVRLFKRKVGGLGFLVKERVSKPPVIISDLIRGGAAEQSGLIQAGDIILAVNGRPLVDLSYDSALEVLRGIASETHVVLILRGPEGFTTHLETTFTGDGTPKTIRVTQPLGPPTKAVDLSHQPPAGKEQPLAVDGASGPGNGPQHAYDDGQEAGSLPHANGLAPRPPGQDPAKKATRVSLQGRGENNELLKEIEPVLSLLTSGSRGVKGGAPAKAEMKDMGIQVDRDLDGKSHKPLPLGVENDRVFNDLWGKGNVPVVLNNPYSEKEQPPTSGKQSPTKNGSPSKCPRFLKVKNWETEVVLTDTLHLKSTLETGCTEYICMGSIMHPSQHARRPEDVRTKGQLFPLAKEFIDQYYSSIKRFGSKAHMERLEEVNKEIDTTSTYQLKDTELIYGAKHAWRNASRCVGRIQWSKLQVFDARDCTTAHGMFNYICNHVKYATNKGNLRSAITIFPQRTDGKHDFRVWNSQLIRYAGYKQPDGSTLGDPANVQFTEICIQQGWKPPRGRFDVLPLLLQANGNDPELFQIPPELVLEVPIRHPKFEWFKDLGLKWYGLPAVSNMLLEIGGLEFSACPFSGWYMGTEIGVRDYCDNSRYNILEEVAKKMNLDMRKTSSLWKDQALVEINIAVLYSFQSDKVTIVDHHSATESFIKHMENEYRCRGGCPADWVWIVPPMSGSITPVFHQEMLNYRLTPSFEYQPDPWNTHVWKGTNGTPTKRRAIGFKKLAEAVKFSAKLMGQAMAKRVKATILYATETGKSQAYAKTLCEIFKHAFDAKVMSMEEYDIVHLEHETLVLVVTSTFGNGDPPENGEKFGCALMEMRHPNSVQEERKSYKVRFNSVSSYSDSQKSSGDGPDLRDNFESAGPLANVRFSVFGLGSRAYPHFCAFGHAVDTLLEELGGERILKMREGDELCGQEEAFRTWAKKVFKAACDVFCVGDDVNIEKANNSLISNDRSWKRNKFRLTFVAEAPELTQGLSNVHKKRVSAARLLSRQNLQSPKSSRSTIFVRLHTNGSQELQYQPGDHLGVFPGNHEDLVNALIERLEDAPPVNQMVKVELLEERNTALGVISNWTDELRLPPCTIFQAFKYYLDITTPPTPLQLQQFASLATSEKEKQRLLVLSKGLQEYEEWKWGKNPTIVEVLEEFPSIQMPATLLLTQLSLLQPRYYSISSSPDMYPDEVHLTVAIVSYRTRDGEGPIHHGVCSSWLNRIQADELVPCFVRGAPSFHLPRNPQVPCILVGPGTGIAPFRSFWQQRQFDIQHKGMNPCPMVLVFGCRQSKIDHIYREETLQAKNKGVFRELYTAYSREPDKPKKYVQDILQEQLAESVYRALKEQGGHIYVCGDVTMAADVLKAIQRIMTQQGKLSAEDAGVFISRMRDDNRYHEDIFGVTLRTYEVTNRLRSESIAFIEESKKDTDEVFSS

[2] = biological target: T2, Nitric oxide synthase 3 (Homo sapiens) (UniProt P29474); assay: Inhibition of human eNOS expressed in HEK293 cells assessed as inhibition A23187 induced nitric oxide production at 100 uM incubated for 24 hrs measured after 18 hrs of […] challenge using 2,3-diaminonaphthalene by fluorescence assay; format: cell-based
T2 sequence (whole entry): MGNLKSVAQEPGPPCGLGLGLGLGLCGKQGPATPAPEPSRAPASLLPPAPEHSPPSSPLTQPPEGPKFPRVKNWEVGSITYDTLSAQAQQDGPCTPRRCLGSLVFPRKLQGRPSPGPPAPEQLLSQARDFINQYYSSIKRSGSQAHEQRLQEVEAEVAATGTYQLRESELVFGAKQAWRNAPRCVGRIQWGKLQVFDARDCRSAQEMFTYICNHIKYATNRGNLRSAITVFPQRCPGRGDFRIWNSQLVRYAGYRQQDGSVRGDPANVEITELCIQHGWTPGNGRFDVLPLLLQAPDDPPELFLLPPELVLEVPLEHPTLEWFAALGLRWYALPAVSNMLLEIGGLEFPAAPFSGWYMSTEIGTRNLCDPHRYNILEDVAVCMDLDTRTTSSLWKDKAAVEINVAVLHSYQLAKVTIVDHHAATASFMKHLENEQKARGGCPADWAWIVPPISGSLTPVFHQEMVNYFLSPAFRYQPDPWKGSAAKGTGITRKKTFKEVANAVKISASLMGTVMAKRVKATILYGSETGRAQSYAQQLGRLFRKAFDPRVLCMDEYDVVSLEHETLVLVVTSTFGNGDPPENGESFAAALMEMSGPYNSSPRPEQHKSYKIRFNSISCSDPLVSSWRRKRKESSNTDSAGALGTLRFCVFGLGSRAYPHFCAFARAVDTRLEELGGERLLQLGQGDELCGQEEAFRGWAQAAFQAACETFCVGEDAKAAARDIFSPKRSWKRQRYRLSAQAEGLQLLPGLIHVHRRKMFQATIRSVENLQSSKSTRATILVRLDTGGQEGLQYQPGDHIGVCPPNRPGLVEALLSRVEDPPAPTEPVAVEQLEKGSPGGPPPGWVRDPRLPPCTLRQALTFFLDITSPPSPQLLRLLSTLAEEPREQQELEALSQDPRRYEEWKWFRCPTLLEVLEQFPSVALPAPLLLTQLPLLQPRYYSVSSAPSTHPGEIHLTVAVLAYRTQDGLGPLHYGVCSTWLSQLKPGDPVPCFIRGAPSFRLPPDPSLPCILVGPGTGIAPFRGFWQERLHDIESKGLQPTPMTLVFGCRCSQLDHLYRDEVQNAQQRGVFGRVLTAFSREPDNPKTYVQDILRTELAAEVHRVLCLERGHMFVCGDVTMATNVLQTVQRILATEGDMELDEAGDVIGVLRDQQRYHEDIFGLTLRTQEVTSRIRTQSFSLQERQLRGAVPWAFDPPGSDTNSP

Liver = assay: Half life in mouse liver microsomes assessed as formation of oxidation product and glucuronide conjugate; format: ADME, Microsome
Outline: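 Mouse liver microsomes run under combined phase I oxidation and phase II glucuronide conjugation; half-life reported in minutes.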

Nitric oxide synthase 3 = biological target: T3, Nitric oxide synthase 3 (Homo sapiens, UniProt P29474); assay: Inhibition of human eNOS expressed in HEK293 cells assessed as inhibition A23187 induced nitric oxide production incubated for 24 hrs measured after 18 hrs of […] challenge using 2,3-diaminonaphthalene by fluorescence assay; format: cell-based
T3 sequence (P29474 whole entry): T2 sequence (whole entry)
Outline: (§1)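 HEK293 cells transfected for 4 h at 37 °C with human nNOS (10 μg) or human eNOS (15 μg) plasmid (Fugene 6, 3:1). Cells replated at 5e5 cells/mL and dosed with compound at once; SEITU (100 μM final) as positive control. After 24 h, cells activated with A23187 (83 nM final) for eNOS or ionomycin (30 μM final) for nNOS. NO read 18 h later as nitrite-DAN fluorescence.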

Nitric oxide synthase 1 [3] = biological target: T1, Nitric oxide synthase 1; assay: Inhibition of human nNOS expressed in HEK293 cells assessed as inhibition ionomycin induced nitric oxide production incubated for 24 hrs measured after 18 hrs of ionomycin challenge using 2,3-diaminonaphthalene by fluorescence assay; format: cell-based; outline: as §1
Homo sapiens [4] = species: Homo sapiens; assay: Ratio of IC50 for human nNOS to EC50 for human iNOS
[5] = biological target: T4, Nitric oxide synthase, inducible (Homo sapiens, UniProt P35228); assay: Inhibition of human iNOS expressed in HEK293 cells assessed as inhibition of nitric oxide production after 18 hrs using 2,3-diaminonaphthalene by fluorescence assay; format: cell-based
T4 sequence (P35228 whole entry): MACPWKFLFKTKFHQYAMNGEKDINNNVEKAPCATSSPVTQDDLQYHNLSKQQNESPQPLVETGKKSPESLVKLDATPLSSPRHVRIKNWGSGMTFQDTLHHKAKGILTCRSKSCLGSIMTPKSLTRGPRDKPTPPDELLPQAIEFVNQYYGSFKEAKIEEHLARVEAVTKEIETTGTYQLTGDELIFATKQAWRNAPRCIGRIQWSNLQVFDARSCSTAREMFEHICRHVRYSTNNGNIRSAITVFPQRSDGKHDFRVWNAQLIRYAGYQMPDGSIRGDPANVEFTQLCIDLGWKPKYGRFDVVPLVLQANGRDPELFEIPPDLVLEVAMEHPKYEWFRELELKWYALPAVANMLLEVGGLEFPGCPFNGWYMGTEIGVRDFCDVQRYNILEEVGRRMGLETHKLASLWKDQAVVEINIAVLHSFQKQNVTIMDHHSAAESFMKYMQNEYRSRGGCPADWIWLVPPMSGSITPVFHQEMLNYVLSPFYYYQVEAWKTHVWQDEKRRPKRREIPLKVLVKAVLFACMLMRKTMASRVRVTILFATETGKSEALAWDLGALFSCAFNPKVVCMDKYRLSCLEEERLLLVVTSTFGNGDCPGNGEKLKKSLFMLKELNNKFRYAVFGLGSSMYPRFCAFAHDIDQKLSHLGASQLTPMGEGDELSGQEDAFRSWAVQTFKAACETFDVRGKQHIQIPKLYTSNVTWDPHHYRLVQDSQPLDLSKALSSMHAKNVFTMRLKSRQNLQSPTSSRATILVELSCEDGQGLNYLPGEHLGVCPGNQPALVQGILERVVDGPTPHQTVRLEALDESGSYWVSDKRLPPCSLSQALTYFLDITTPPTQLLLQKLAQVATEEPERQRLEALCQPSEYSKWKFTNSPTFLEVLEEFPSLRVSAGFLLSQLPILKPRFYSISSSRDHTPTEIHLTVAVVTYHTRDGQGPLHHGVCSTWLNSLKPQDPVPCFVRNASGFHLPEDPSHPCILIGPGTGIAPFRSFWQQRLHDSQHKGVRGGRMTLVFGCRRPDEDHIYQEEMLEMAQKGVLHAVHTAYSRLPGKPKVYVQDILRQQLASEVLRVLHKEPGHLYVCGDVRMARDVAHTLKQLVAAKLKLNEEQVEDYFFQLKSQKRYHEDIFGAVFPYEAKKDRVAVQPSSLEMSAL
Outline: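 HEK293 cells grown to ~70% confluence in DMEM/10% FBS with pen/strep, transiently transfected with 10 μg human or murine iNOS plasmid plus Fugene 6 for 4 h at 37 °C, 10% CO2. Cells replated at 5e5 cells/mL and dosed with compound at once; 1400W (100 μM final) as positive control. After 18 h, DAN (10 μg/mL final) in HCl (0.1 N final) added for 20 min at room temperature. Fluorescence read after NaOH (0.12 N final).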

Homo sapiens [6] = species: Homo sapiens; assay: Ratio of IC50 for human eNOS to EC50 for human iNOS
Mus musculus [7] = assay: Antiallodynic activity against von Frey hair mechanically stimulated neuropathic pain in mouse Chung model of neuropathic pain assessed as attenuation of tactile allodynia at 30 mg/kg, po bid for 4 days; format: functional, organism-based; design: dose 30 mg/kg
Outline: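 Spinal nerve ligation in mice under isoflurane (5% induction, 2-3% maintenance). Von Frey filaments pressed on the paw for up to 10 s. 50% withdrawal threshold derived by Dixon's up-down method. Only mice with baseline thresholds of ~0.2-0.3 g between 5 and 10 days post-surgery were included. Dosing was oral.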

Mus musculus [8] = assay: Antinociceptive activity against formalin-induced pain in mouse assessed as attenuation of nocifensive phase 2 behaviors during phase 2 (25 to 45 mins post formalin injection) administered via oral gavage 30 mins before to formalin challenge; format: functional
Outline: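 Mice were given compound by oral gavage in PEG/Tween 80/PVP + CMC vehicle 30 min before 20 μL of 5% formalin was injected into the left hind paw. Paw flinching, licking and biting were timed in 5 min bins by a single observer. Read-out was time in nociceptive behaviour at 25-45 min. Mean ± SE, n = 5-6, one-way ANOVA with post hoc tests.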

Mus musculus [9] = assay: Neurotoxicity in C57Bl/6j mouse assessed as inability to maintain equilibrium on rotarod up to 1000 mg/kg, po determined 1 to 3 hrs postdose by rotarod test; format: toxicity, organism-based; design: dose 1000 mg/kg, route oral; settings: in vivo
Outline: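 Male C57Bl/6j mice were acclimated to the rotarod at 4 rpm, then given two training sessions on an accelerating rod (4-40 rpm over 300 s). Only mice with latencies >60 s were kept. After oral dosing, latency to fall from the accelerating rod was recorded at 1, 2 and 3 h.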

Mus musculus [10] = assay: Antiallodynic activity against von Frey hair mechanically stimulated neuropathic pain in mouse Chung model of neuropathic pain assessed as attenuation of tactile allodynia at 300 mg/kg, po; format: functional, organism-based; design: dose 300 mg/kg
Rhesus monkey = assay: Inhibition of capsaicin-induced thermal hyperalgesia in rhesus monkey model; format: functional, organism-based; settings: Macaca mulatta
Mus musculus [11] = assay: Antiallodynic activity against von Frey hair mechanically stimulated neuropathic pain in mouse Chung model of neuropathic pain assessed as attenuation of tactile allodynia at 30 mg/kg, po; format: functional, organism-based; design: dose 30 mg/kg
Outline: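 Spinal nerve ligation (Chung) surgery done under isoflurane anaesthesia (5% induction, 2-3% maintenance). Only mice with baseline 50% withdrawal threshold ~0.2-0.3 g at days 5-10 after surgery were included. Von Frey filaments applied for 10 s each; 50% threshold calculated by Dixon up-down method. Compound given po at 30 mg/kg, and also 30 mg/kg BID for four days.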

[12] = Cmax in mouse at 1 mg/kg, iv and 10 mg/kg, po; format: ADME, organism-based; settings: in vivo
[13] = Half life in mouse; format: ADME, organism-based; settings: in vivo
[14] = Plasma clearance in mouse; format: ADME, organism-based
[15] = Oral bioavailability in mouse at 10 mg/kg; format: ADME, organism-based; settings: in vivo
Homo sapiens [16] = species: Homo sapiens; assay: Selectivity for human iNOS over human eNOS
Outline: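 Ratio of EC₅₀ values from transiently transfected HEK293 cells. iNOS: plasmid, 18 h with compound, 1400W control, n = 8/point. eNOS: 15 μg human eNOS plasmid, 24 h with compound at 37 °C, then A23187 (83 nM final) for 18 h, SEITU (100 μM final) control, n = 3/point. NO read by DAN fluorescence; each EC₅₀ from three runs of 10-point curves.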

[17] = Plasma clearance in mouse at 1 mg/kg, iv and 10 mg/kg, po; format: ADME, organism-based
[18] = Half life in mouse at 1 mg/kg, iv and 10 mg/kg, po; format: ADME, organism-based; settings: in vivo
[19] = Volume of distribution at steady state in mouse at 1 mg/kg, iv and 10 mg/kg, po; format: ADME, organism-based; settings: in vivo, read-out: Vdss
[20] = biological target: T4, Nitric oxide synthase, inducible; assay: Inhibition of human iNOS
Outline: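 HEK293 cells grown to about 70% confluence in DMEM with 10% FBS and pen/strep, then transiently transfected with human iNOS plasmid using Fugene 6 for 4 h at 37 °C, 10% CO₂. Cells replated at 5e5 cells/mL and treated at once with compound; 1400W (100 μM final) as positive control. After 18 h, NO read as DAN-nitrite fluorescence. EC₅₀ from three runs, 10-point curves, n = 8/point.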

With CC(C)(C)c1nc2ccccc2n1Cc1cc(=O)[nH]c2c(F)c(F)ccc12 as the molecule, how does the inhibition (Nitric oxide synthase 1 [1]) read?
The inhibition was < 50%.

And the inhibition [2]?
Its inhibition is < 50%.

And the t1/2 (Liver)?
Its t1/2 is > 120 min.

And the EC50 (Nitric oxide synthase 3)?
Its EC50 is > 100 µM.

And the EC50 (Nitric oxide synthase 1 [3])?
The EC50 was > 100 µM.

What about the Ratio EC50 (Homo sapiens [4]) of the same molecule?
Its Ratio EC50 is > 2.

What about the EC50 [5] of the same molecule?
The EC50 was 48 µM.

What about the Ratio EC50 (Homo sapiens [6]) of the same molecule?
The Ratio EC50 was > 2.

Which Activity (Mus musculus [7]) does the source give for CN1CC[C@]23c4c5ccc(O)c4O[C@H]2[C@@H](O)C=C[C@H]3[C@H]1C5 here?
The Activity was “Active”.

For NCC1(CC(=O)O)CCCCC1 [GABAPENTIN], which ED50 (Mus musculus [8]) is on record?
Its ED50 is 110 mg/kg.

What about the Activity (Mus musculus [9]) of the same molecule?
The Activity was “Dose-dependent effect”.

And the Activity (Mus musculus [10])?
The Activity was “Active”.

What does the source list for O=c1cc(Cn2c(C3CCC3)nc3nccnc32)c2ccc(F)c(F)c2[nH]1?
inhibition (Rhesus monkey): Active; Ratio EC50 (Homo sapiens [4]): 3.3; Activity (Mus musculus [7]): Active; Ratio EC50 (Homo sapiens [6]): 180; Activity (Mus musculus [11]): Active

Which results are given for Cc1ncsc1C(=O)N(Cc1cc(=O)[nH]c2c(F)cccc12)c1cccc(Cl)c1?
Cmax [12]: 1400 ng/mL; half-life [13]: 12 min; clearance [14]: > 100 mL/min/kg; bioavailability [15]: 7%; Selectivity ratio (Homo sapiens [16]): > 2000; clearance [17]: > 100 mL/min/kg; half-life [18]: 12 min; Vd [19]: 1.6 L/kg; IC50 [20]: 0.011 µM
